The text below walks through data of ChEMBL document CHEMBL4359914, “Design, synthesis and biological evaluation of stereo- and regioisomers of amino aryl esters as multidrug resistance (MDR) reversers” (Eur J Med Chem, 2019).

What is called half-life is the time needed for the level to fall by half in the phase considered. The EC50 is the concentration needed to bring the measured effect to its halfway point.

Data set [1] in a line: Chemical stability of compound assessed as half life in PBS at 1 uM incubated 120 mins by LC-MS/MS analysis. In kind it is physicochemical. The method in brief: (§1)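 Analyte added to PBS or human plasma (healthy volunteer, stored at -80 °C) to 1 μM; incubated at 37 °C for 0, 30, 60 and 120 min, triplicate per time point. Internal standard solution added, centrifuged, supernatant dried under nitrogen and redissolved. Analyte quantified by LC-MS/MS in MRM mode; half-life derived from decay rate k.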

The target in data set [2] is T1, Broad substrate specificity ATP-binding cassette transporter ABCG2 (Homo sapiens, UniProt Q9UNQ0).
T1 sequence (Q9UNQ0 whole entry): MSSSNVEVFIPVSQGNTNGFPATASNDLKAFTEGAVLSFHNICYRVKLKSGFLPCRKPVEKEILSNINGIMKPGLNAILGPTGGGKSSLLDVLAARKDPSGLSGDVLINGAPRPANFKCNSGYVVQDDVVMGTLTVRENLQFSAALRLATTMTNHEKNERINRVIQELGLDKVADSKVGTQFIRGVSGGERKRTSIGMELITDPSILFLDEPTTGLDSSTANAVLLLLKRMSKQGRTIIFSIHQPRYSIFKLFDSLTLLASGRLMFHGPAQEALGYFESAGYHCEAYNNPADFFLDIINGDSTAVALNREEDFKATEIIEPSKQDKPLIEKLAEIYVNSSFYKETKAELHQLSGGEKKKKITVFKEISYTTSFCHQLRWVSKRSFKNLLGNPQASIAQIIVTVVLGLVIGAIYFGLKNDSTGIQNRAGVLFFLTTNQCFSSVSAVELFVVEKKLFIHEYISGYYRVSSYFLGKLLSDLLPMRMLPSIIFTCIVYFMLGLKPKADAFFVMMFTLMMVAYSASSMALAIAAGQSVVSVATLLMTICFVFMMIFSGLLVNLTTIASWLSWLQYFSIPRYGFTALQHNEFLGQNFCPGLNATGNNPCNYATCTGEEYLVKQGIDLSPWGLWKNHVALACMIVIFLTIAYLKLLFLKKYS
Kind of data set: Inhibition of BCRP (unknown origin) expressed in MDCK cells assessed as increase in Hoechst 33342 accumulation incubated for 30 mins by Hoechst 33342 dye based fluorescence assay. In kind it is cell-based. To be noted: read-out: EC50.

The target of data set [3] is T2, ATP-dependent translocase ABCB1 (Homo sapiens, UniProt P08183). The data set can be described thus: Inhibition of P-gp (unknown origin) expressed in MDCK-MDR1 cells assessed as increase in calcein-AM accumulation incubated for 30 mins by calcein-AM dye based fluorescence assay. The format is cell-based.
T2 sequence (P08183 whole entry): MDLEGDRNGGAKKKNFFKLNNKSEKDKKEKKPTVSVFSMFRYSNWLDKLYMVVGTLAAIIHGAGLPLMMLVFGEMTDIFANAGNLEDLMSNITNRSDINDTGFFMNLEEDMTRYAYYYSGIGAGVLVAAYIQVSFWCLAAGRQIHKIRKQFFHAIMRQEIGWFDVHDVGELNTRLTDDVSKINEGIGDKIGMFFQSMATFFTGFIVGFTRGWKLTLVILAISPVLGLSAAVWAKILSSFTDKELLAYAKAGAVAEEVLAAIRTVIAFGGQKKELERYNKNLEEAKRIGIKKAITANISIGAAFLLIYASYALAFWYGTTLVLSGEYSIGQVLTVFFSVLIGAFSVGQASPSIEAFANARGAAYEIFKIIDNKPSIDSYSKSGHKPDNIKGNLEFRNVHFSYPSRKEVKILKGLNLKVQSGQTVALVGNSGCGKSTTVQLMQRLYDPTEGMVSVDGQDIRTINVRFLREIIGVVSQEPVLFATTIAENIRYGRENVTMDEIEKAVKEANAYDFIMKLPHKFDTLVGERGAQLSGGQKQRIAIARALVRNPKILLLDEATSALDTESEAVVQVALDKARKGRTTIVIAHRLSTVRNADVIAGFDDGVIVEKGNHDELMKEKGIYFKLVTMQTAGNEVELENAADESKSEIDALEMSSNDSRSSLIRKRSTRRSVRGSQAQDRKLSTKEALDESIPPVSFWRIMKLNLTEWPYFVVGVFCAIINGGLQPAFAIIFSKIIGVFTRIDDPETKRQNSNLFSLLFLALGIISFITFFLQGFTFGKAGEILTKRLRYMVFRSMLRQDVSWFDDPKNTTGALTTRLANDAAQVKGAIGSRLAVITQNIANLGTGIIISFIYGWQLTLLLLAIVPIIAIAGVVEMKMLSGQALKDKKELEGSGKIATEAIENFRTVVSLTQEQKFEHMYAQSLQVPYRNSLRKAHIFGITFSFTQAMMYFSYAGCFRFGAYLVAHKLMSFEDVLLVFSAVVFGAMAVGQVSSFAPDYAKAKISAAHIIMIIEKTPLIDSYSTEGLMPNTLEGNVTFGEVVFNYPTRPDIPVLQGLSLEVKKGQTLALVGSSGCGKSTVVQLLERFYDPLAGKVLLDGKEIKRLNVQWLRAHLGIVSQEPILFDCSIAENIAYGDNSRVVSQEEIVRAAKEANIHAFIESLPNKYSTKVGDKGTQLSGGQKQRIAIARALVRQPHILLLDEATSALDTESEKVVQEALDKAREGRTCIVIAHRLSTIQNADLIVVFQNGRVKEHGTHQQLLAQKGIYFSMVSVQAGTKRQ
The target of data set [4] is T2, ATP-dependent translocase ABCB1. The data set can be described thus: Inhibition of P-gp in human K562/DOX cells assessed as drug level causing 50% increase in nuclear pirarubicin concentration incubated for 30 mins by fluorescence based assay. To be noted: read-out: I0.5. The format is cell-based.
For data set [5] the target is unchanged. Kind of data set: Inhibition of P-gp in human K562/DOX cells assessed as drug level causing maximum increase in nuclear pirarubicin concentration incubated for 30 mins by fluorescence based assay relative to control. To be noted: 0.5 h. The format is cell-based.
The nature of data set [6]: Stability of compound in human plasma assessed as half life at 1 uM incubated for 120 min by LC-MS/MS analysis. The format is ADME, cell-free. An outline of the steps:
as §1

The target in data set [7] is T2, ATP-dependent translocase ABCB1. The data set can be described thus: Inhibition of MDR1 (unknown origin) expressed in MDCK-MDR1 cells assessed as decrease in ATP consumption incubated for 2 hrs by ATPlite luminescence assay. In kind it is cell-based. To be noted: mdck-mdr1, 2 h. Background: ATP-based viability assays read luminescence as a measure of living cells.

With `COc1cc(/C=C/C(=O)OC[C@H](C)CN(C)CCCOC(=O)c2cc(OC)c(OC)c(OC)c2)cc(OC)c1OC`, the values for the half-life at 1 µM in data set [1] and in data set [6] were at least 4 h and 1.95 h, respectively. In addition, the EC50 in data set [2] is 33.5 µM; in data set [3], 0.71 µM. In data set [4], the IC50 was determined as 0.14 µM. Moreover, in data set [5], the Alpha max stood at 0.99. Also, the “inhibition (INH)” value in data set [7] is on record as “Not Active”.
With `COc1cc(/C=C/C(=O)OCCCN(C)C[C@@H](C)COC(=O)c2cc(OC)c(OC)c(OC)c2)cc(OC)c1OC`, the results for the half-life at 1 µM in data set [1] and in data set [6] were at least 4 h and 0.9 h, respectively. Besides, the EC50 in data set [2] is 9.5 µM; in data set [3], 0.073 µM. Besides, the IC50 in data set [4] turned out to be 0.11 µM. Besides, the Alpha max in data set [5] is 0.99. Besides, the “inhibition (INH)” value in data set [7] was “Not Active”.
Regarding `COc1cc(/C=C/C(=O)OC[C@@H](C)CN(C)CCCCCOC(=O)c2cc(OC)c(OC)c(OC)c2)cc(OC)c1OC`, the half-life at 1 µM in data set [1] was at least 4 h; in data set [6] it was 0.3 h. Also, the EC50 is 4.2 µM in data set [2] and 1.1 µM in data set [3]. Further, the IC50 in data set [4] came to 0.08 µM. The Alpha max in data set [5] came out at 0.99. Besides, the “inhibition (INH)” value in data set [7] is given as “Not Active”.
In the case of `COc1cc(/C=C/C(=O)OCCCCCN(C)C[C@@H](C)COC(=O)c2c3ccccc3cc3ccccc23)cc(OC)c1OC`, the half-life at 1 µM in data set [1] and in data set [6] was at least 4 h each time. For the same compound, the results for the EC50 in data set [2] and in data set [3] were 4.6 µM and 0.81 µM, respectively. Moreover, the IC50 in data set [4] amounted to 0.23 µM. Besides, the Alpha max in data set [5] came out at 0.89. Further, the “inhibition (INH)” value in data set [7] was “Not Active”.
As to `COc1cc(/C=C/C(=O)OCCCCCN(C)C[C@H](C)COC(=O)c2c3ccccc3cc3ccccc23)cc(OC)c1OC`, the half-life at 1 µM in data set [1] and in data set [6] was at least 4 h in each case. Moreover, the EC50 in data set [2] is 4.6 µM; in data set [3], 0.76 µM. Besides, in data set [4], the IC50 stood at 0.08 µM. Moreover, in data set [5], the Alpha max stood at 0.75. In data set [7], the “inhibition (INH)” value is recorded as “Not Active”.
Consider `COc1cc(/C=C/C(=O)OC[C@H](C)CN(C)CCCCCCCOC(=O)c2cc(OC)c(OC)c(OC)c2)cc(OC)c1OC`, for which the half-life at 1 µM in data set [1] was at least 4 h; in data set [6], 1.23 h. The concentration giving a half-maximal response (EC50) in data set [2] was 4.7 µM; in data set [3], 0.82 µM. Besides, the IC50 in data set [4] came out at 0.59 µM. Also, in data set [5], the Alpha max stood at 0.81. Besides, the “inhibition (INH)” value in data set [7] is listed as “Not Active”.
As to `COc1cc(/C=C/C(=O)OC[C@@H](C)CN(C)CCCOC(=O)c2c3ccccc3cc3ccccc23)cc(OC)c1OC`, the half-life at 1 µM in data set [1] and in data set [6] was at least 4 h in each case. Moreover, the results for the EC50 in data set [2] and in data set [3] were 2.3 µM and 0.91 µM, respectively. Besides, the IC50 in data set [4] stood at 0.18 µM. For the same compound, the Alpha max in data set [5] was found to be 0.79. Further, in data set [7], the “inhibition (INH)” value is given as “Not Active”.
In the case of `COc1cc(/C=C/C(=O)OC[C@@H](C)CN(C)CCCCCCCOC(=O)c2c3ccccc3cc3ccccc23)cc(OC)c1OC`, the half-life at 1 µM in data set [1] and in data set [6] was at least 4 h throughout. In addition, the EC50 in data set [2] is 5.6 µM; in data set [3], 0.93 µM. The IC50 in data set [4] was determined as 0.89 µM. The Alpha max in data set [5] is 0.8. Besides, the “inhibition (INH)” value in data set [7] is “Not Active”.
As for `COc1cc(/C=C/C(=O)OC[C@H](C)CN(C)CCCCCOC(=O)c2c3ccccc3cc3ccccc23)cc(OC)c1OC`, the half-life at 1 µM in data set [1] and in data set [6] was at least 4 h each time. The EC50 in data set [2] is 2.3 µM; in data set [3], 0.72 µM. In addition, in data set [4], the IC50 worked out at 0.08 µM. Further, the Alpha max in data set [5] worked out at 0.88. For the same compound, the “inhibition (INH)” value in data set [7] was “Not Active”.
In the case of `COc1cc(/C=C/C(=O)OCCCCCCCN(C)C[C@@H](C)COC(=O)c2cc(OC)c(OC)c(OC)c2)cc(OC)c1OC`, the half-life at 1 µM in data set [1] and in data set [6] was at least 4 h throughout. Besides, the EC50 in data set [2] is 4.3 µM; in data set [3] it was 0.65 µM. The IC50 in data set [4] amounted to 0.12 µM. The Alpha max in data set [5] is given as 0.83. Also, the “inhibition (INH)” value in data set [7] is given as “Not Active”.
For `COc1cc(/C=C/C(=O)OCCCN(C)C[C@@H](C)COC(=O)c2c3ccccc3cc3ccccc23)cc(OC)c1OC`, the half-life at 1 µM in data set [1] and in data set [6] was at least 4 h throughout. Also, the EC50 in data set [2] was 6.8 µM; in data set [3] it was 0.96 µM. Also, in data set [4], the IC50 was found to be 0.17 µM. The Alpha max in data set [5] is 0.8. Besides, the “inhibition (INH)” value in data set [7] is given as “Not Active”.
Turning to `COc1cc(/C=C/C(=O)OC[C@@H](C)CN(C)CCCCCOC(=O)c2c3ccccc3cc3ccccc23)cc(OC)c1OC`, the half-life at 1 µM in data set [1] and in data set [6] was at least 4 h each time. For the same compound, the figures for the EC50 in data set [2] and in data set [3] were 4.7 µM and 0.69 µM, respectively. Moreover, in data set [4], the IC50 amounted to 0.03 µM. Also, the Alpha max in data set [5] was 0.79. Further, the “inhibition (INH)” value in data set [7] is “Not Active”.
`COc1cc(/C=C/C(=O)OC[C@@H](C)CN(C)CCCCCCCOC(=O)c2cc(OC)c(OC)c(OC)c2)cc(OC)c1OC`: the half-life at 1 µM is at least 4 h in data set [1] and 0.5 h in data set [6]. For the same compound, the EC50 is 2.3 µM in data set [2] and 0.32 µM in data set [3]. For the same compound, the IC50 in data set [4] was found to be 0.38 µM. In data set [5], the Alpha max stood at 0.74. Further, the “inhibition (INH)” value in data set [7] is on record as “Not Active”.
Turning to `COc1cc(/C=C/C(=O)OCCCCCCCN(C)C[C@H](C)COC(=O)c2c3ccccc3cc3ccccc23)cc(OC)c1OC`, the half-life at 1 µM in data set [1] and in data set [6] was at least 4 h in each case. For the same compound, the EC50 in data set [2] is 7.2 µM; in data set [3], 1.04 µM. The IC50 in data set [4] amounted to 0.08 µM. Moreover, the Alpha max in data set [5] was 0.99. The “inhibition (INH)” value in data set [7] was “Not Active”.
For `COc1cc(/C=C/C(=O)OCCCCCCCN(C)C[C@H](C)COC(=O)c2cc(OC)c(OC)c(OC)c2)cc(OC)c1OC`, the half-life at 1 µM in data set [1] and in data set [6] was at least 4 h throughout. Besides, the results for the EC50 in data set [2] and in data set [3] were 2.5 µM and 0.55 µM, respectively. Moreover, the IC50 in data set [4] was 0.13 µM. The Alpha max in data set [5] came to 0.7. The “inhibition (INH)” value in data set [7] is reported as “Not Active”.
Take `COc1cc(/C=C/C(=O)OC[C@H](C)CN(C)CCCCCCCOC(=O)c2c3ccccc3cc3ccccc23)cc(OC)c1OC`: the half-life at 1 µM in data set [1] and in data set [6] was at least 4 h in each case. In addition, the EC50 in data set [2] was 6.4 µM; in data set [3] it was 1.4 µM. In addition, in data set [4], the IC50 is 0.97 µM. For the same compound, in data set [5], the Alpha max was found to be 0.65. Also, the “inhibition (INH)” value in data set [7] is “Not Active”.
As for `COc1cc(/C=C/C(=O)OCCCN(C)C[C@H](C)COC(=O)c2c3ccccc3cc3ccccc23)cc(OC)c1OC`, the half-life at 1 µM in data set [1] and in data set [6] was at least 4 h each time. For the same compound, the results for the EC50 in data set [2] and in data set [3] were 11 µM and 0.91 µM, respectively. Besides, in data set [4], the IC50 was 0.04 µM. Further, the Alpha max in data set [5] came out at 0.99. In data set [7], the “inhibition (INH)” value is on record as “Not Active”.
Take `COc1cc(/C=C/C(=O)OCCCCCCCN(C)C[C@@H](C)COC(=O)c2c3ccccc3cc3ccccc23)cc(OC)c1OC`: the half-life at 1 µM in data set [1] and in data set [6] was at least 4 h throughout. The figures for the EC50 in data set [2] and in data set [3] were 6.2 µM and 0.99 µM, respectively. For the same compound, the IC50 in data set [4] was 0.2 µM. Moreover, the Alpha max in data set [5] came out at 0.93. Besides, the “inhibition (INH)” value in data set [7] is given as “Not Active”.
